Test results taken from ChEMBL document CHEMBL1124260, “Synthesis and antitumor activity of quaternary ellipticine glycosides, a series of novel and highly active antitumor agents” (1988).

Experiments:
Mus musculus [1] = assay: Inhibition of sc implanted syngeneic colon 38 carcinoma by ip administration at 20 mg/kg on 1, 3, 5, 7, 9 days measured as inhibition ratio; type: functional; settings: route subcutaneous
Summary of the method: (§1)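 Tumor homogenate (70 mg) implanted into the axillary region of female BDF1 mice. Drug dissolved in 0.9% NaCl and diluted with saline just before use, then given ip on days 1, 3, 5, 7 and 9. Tumor length and width were measured by caliper on day 20 after inoculation and converted to estimated weight. Result reported as treated vs control tumor weight, T/C %.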

Mus musculus [2] = assay: Antitumor activity against ip implanted P388 leukemia in mouse after ip administration of 1.25 mg/kg for 5 days expressed as increase in mean life span; type: functional; settings: 120 h, route intraperitoneal
Summary of the method: (§2)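 Saline-dissolved drug was given ip daily for 5 consecutive days, beginning 24 h post-transplant. ILS % was calculated from treated vs control mean survival time over an 80-day observation period.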

Mus musculus [3] = assay: Antitumor activity against ip implanted L1210 leukemia in mouse after ip administration of 30 mg/kg for 5 days expressed as increase in mean life span; type: functional; settings: Mus musculus, L1210, ip, 120 h, route intraperitoneal
Summary of the method: (§3)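 Drug was dissolved in 0.9% NaCl, diluted just before use and given ip once daily for 5 consecutive days, starting 24 h after transplant. ILS % = mean survival time of treated vs control mice, observed for 80 days.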

Mus musculus [4] = assay: Effect on ip implanted syngeneic B16 melanoma by ip administration for 9 days at 10 mg/kg was measured as increase in mean life span; settings: 216 h
Mus musculus [5] = assay: Antitumor activity against ip implanted L1210 leukemia in mouse after ip administration of 20 mg/kg for 5 days expressed as increase in mean life span; type: functional; settings: 120 h, route intraperitoneal; summary of the method: as §3
Mus musculus [6] = assay: Antitumor activity against ip implanted P388 leukemia in mouse after ip administration of 20 mg/kg for 5 days expressed as increase in mean life span; type: functional; settings: 120 h, route intraperitoneal; summary of the method: as §2
Mus musculus [7] = assay: Antitumor activity against ip implanted P388 leukemia in mouse after ip administration of 40 mg/kg for 5 days expressed as increase in mean life span; type: functional; settings: 120 h, route intraperitoneal; summary of the method: as §2
Mus musculus [8] = assay: Number of survivors out of 6 ip implanted L1210 leukemia mouse, tested after 80 days at 30 mg/kg; type: functional; settings: route intraperitoneal
Summary of the method: (§4)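 Female BDF1 mice implanted ip with ascitic fluid holding 10^5 L1210 cells. Saline-dissolved drug given ip daily on days 1-5, starting 24 h after implant. Six mice per dose group, followed 80 days. Survivors/total counted at day 80; ILS % from mean survival time vs controls.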

Mus musculus [9] = assay: Number of survivors out of 6 ip implanted L1210 leukemia in mouse after ip administration of 10 mg/kg after 80 days; type: functional; settings: route intraperitoneal; summary of the method: as §4
Mus musculus [10] = assay: Inhibition of sc implanted syngeneic colon 38 carcinoma by ip administration at 40 mg/kg on 1, 3, 5, 7, 9 days measured as inhibition ratio; type: functional; settings: route subcutaneous; summary of the method: as §1
Mus musculus [11] = assay: Effect on ip implanted syngeneic B16 melanoma by ip administration of 20 mg/kg for 9 days measured as increase in mean life span; settings: 216 h
Mus musculus [12] = assay: Effect on ip implanted syngeneic B16 melanoma by ip administration for 9 days at 5 mg/kg was measured as increase in mean life span; settings: 216 h
Mus musculus [13] = assay: Number of survivors out of 6 ip implanted P388 leukemia in mouse after ip administration of 20 mg/kg after 80 days; type: functional; settings: route intraperitoneal
Summary of the method: (§5)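 P388 leukemia, 10^6 ascitic cells implanted ip in female BDF1 mice. Drug in saline given ip for 5 consecutive days from 24 h after transplant. Groups of six per dose level. Survivors/total recorded at the 80-day end of observation; ILS % from treated/control mean survival time.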

Mus musculus [14] = assay: Antitumor activity against ip implanted P388 leukemia in mouse after ip administration of 10 mg/kg for 5 days expressed as increase in mean life span; type: functional; settings: 120 h, route intraperitoneal; summary of the method: as §2
Mus musculus [15] = assay: Antitumor activity against ip implanted L1210 leukemia in mouse after ip administration of 10 mg/kg for 5 days expressed as increase in mean life span; type: functional; settings: route intraperitoneal; summary of the method: as §3
Mus musculus [16] = assay: Number of survivors out of 6 ip implanted P388 leukemia in mouse after ip administration of 10 mg/kg after 80 days; type: functional; settings: route intraperitoneal; summary of the method: as §5
Mus musculus [17] = assay: Number of survivors out of 6 ip implanted L1210 leukemia in mouse after ip administration of 40 mg/kg after 80 days; type: functional; settings: route intraperitoneal; summary of the method: as §4
Mus musculus [18] = assay: Antitumor activity against ip implanted P388 leukemia in mouse after ip administration of 5 mg/kg for 5 days expressed as increase in mean life span; type: functional; settings: 120 h, route intraperitoneal; summary of the method: as §2
Mus musculus [19] = assay: Number of survivors out of 6 ip implanted P388 leukemia in mouse after ip administration of 5 mg/kg after 80 days; type: functional; settings: route intraperitoneal; summary of the method: as §5
Mus musculus [20] = assay: Number of survivors out of 6 ip implanted P388 leukemia in mouse after ip administration of 40 mg/kg after 80 days; type: functional; settings: route intraperitoneal; summary of the method: as §5
Mus musculus [21] = assay: Antitumor activity against ip implanted L1210 leukemia in mouse after ip administration of 40 mg/kg for 5 days expressed as increase in mean life span; type: functional; settings: 120 h, route intraperitoneal; summary of the method: as §3
Mus musculus [22] = assay: Antitumor activity against ip implanted L1210 leukemia in mouse after ip administration of 1.25 mg/kg for 5 days expressed as increase in mean life span; type: functional; settings: 120 h, route intraperitoneal; summary of the method: as §3
Mus musculus [23] = assay: Inhibition of sc implanted syngeneic colon 38 carcinoma by ip administration at 30 mg/kg on 1, 3, 5, 7, 9 days measured as inhibition ratio; type: functional; settings: route intraperitoneal; summary of the method: as §1
Mus musculus [24] = assay: Antitumor activity against ip implanted L1210 leukemia in mouse after ip administration of 5 mg/kg for 5 days expressed as increase in mean life span; type: functional; settings: Mus musculus, L1210, ip, 120 h, route intraperitoneal; summary of the method: as §3
Mus musculus [25] = assay: Number of survivors out of 6 ip implanted L1210 leukemia in mouse after ip administration of 20 mg/kg after 80 days; type: functional; settings: route intraperitoneal; summary of the method: as §4
Mus musculus [26] = assay: Antitumor activity against ip implanted P388 leukemia in mouse after ip administration of 30 mg/kg for 5 days expressed as increase in mean life span; type: functional; settings: 120 h, route intraperitoneal; summary of the method: as §2
Mus musculus [27] = assay: Antitumor activity against ip implanted syngeneic L1210 leukemia in mouse after ip administration of 60 mg/kg for 5 days expressed as increase in mean life span; type: functional; settings: 120 h, route intraperitoneal; summary of the method: as §3
Mus musculus [28] = assay: Antitumor activity against ip implanted P388 leukemia in mouse after iv administration of 32 mg/kg for 5 days expressed as increase in mean life span; settings: 120 h
Mus musculus [29] = assay: Antitumor activity against ip implanted L1210 leukemia in mouse after iv administration of 32 mg/kg for 5 days expressed as increase in mean life span; settings: 120 h
Mus musculus [30] = assay: Antitumor activity against ip implanted L1210 leukemia in mouse after iv administration of 8 mg/kg for 5 days expressed as increase in mean life span; settings: 120 h
Mus musculus [31] = assay: Antitumor activity against ip implanted L1210 leukemia in mouse after iv administration of 16 mg/kg for 5 days expressed as increase in mean life span; settings: 120 h

Work on `Cc1c2cc[n+]([C@@H]3OC[C@@H](O)[C@H](O)[C@@H]3O)cc2c(C)c2c1[nH]c1ccc(O)cc12.[Cl-]` yielded a T/C (Mus musculus [1]) of 37%, an ILS at 1.25 mg/kg (Mus musculus [2]) of 87% and an ILS at 30 mg/kg (Mus musculus [3]) greater than 786%. The ILS at 10 mg/kg (Mus musculus [4]) was 61%, the ILS at 20 mg/kg (Mus musculus [5]) was greater than 249% and the ILS at 20 mg/kg (Mus musculus [6]) was greater than 585%. For the same molecule, the ILS at 40 mg/kg (Mus musculus [7]) was greater than 526%, the Cures (Mus musculus [8]) was 5 and the Cures (Mus musculus [9]) was 1. The T/C (Mus musculus [10]) was 5%, the ILS at 20 mg/kg (Mus musculus [11]) was 87% and the ILS at 5 mg/kg (Mus musculus [12]) was 41%. The Cures (Mus musculus [13]) was 4, the ILS at 10 mg/kg (Mus musculus [14]) was greater than 369% and the ILS at 10 mg/kg (Mus musculus [15]; Mus musculus, L1210, ip, 120 h) was greater than 238%. For the same molecule, the Cures (Mus musculus [16]) was 2, the Cures (Mus musculus [17]) was 4 and the ILS at 5 mg/kg (Mus musculus [18]) was greater than 212%. The Cures (Mus musculus [19]) was 1, the Cures (Mus musculus [20]) was 4 and the ILS at 40 mg/kg (Mus musculus [21]) was greater than 668%. The ILS at 1.25 mg/kg (Mus musculus [22]) was 46%, the T/C (Mus musculus [23]) was 18% and the ILS at 5 mg/kg (Mus musculus [24]) was 68%. It also gave a Cures (Mus musculus [25]) of 1.

In the case of `Cc1c2ccncc2c(C)c2c1[nH]c1ccc(O)cc12`, the ILS at 30 mg/kg (Mus musculus [26]) is reported as 91% and the ILS at 60 mg/kg (Mus musculus [27]) is reported as 79%.

In the case of `Cc1c2cc[n+]([C@@H]3O[C@H](CO)[C@H](O)[C@@H]3O)cc2c(C)c2c1[nH]c1ccc(O)cc12.[Cl-]` (stereo in doubt; 43a), the T/C (Mus musculus [1]) is reported as 61%, the ILS at 1.25 mg/kg (Mus musculus [2]) is reported as 68% and the ILS at 30 mg/kg (Mus musculus [3]) is reported as greater than 967%. The ILS at 10 mg/kg (Mus musculus [4]) was 44%, the ILS at 20 mg/kg (Mus musculus [5]) was greater than 503% and the ILS at 20 mg/kg (Mus musculus [6]) was greater than 510%. The ILS at 32 mg/kg (Mus musculus [28]) was 176%, the ILS at 40 mg/kg (Mus musculus [7]) was greater than 220% and the Cures (Mus musculus [8]) was 6. It also gave a Cures (Mus musculus [9]) of 2, a T/C (Mus musculus [10]) of 8% and an ILS at 20 mg/kg (Mus musculus [11]) of 77%. It also gave an ILS at 5 mg/kg (Mus musculus [12]) of 39%, a Cures (Mus musculus [13]) of 4 and an ILS at 10 mg/kg (Mus musculus [14]) greater than 332%. It also gave an ILS (Mus musculus [15]; 10 mg/kg) greater than 377%, an ILS at 32 mg/kg (Mus musculus [29]) of 134% and a Cures (Mus musculus [16]) of 2. The Cures (Mus musculus [17]) was 1, the ILS at 5 mg/kg (Mus musculus [18]) was 158% and the Cures (Mus musculus [20]) was 2. For the same molecule, the ILS at 8 mg/kg (Mus musculus [30]) was 49%, the ILS at 40 mg/kg (Mus musculus [21]) was greater than 281% and the ILS at 1.25 mg/kg (Mus musculus [22]) was 46%. For the same molecule, the ILS at 16 mg/kg (Mus musculus [31]) was 81%, the T/C (Mus musculus [23]) was 19% and the ILS at 5 mg/kg (Mus musculus [24]) was 102%. The Cures (Mus musculus [25]) was 3.
